Test results taken from ChEMBL document CHEMBL1137400, “Dopamine/serotonin receptor ligands. 13: Homologization of a benzindoloazecine-type dopamine receptor antagonist modulates the affinities for dopamine D(1)-D(5) receptors” (J Med Chem, 2006).
pKi: −log10 of the molar value. Calls of active or inactive are those of the source. No cut-off for these calls is given here.

Legend:
D(3) dopamine receptor = D(3) dopamine receptor (Homo sapiens, UniProt P35462); assay: Displacement of [3H]spiperone from human D3 receptor expressed in CHO cells; assay type: cell-based
Outline: (§1)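 Human D2L or D3 receptors stably expressed in CHO cells; [3H]spiperone displacement in 96-well format. Incubation 90 min at 27 °C, ended by rapid filtration. IC50 was converted to Ki by Cheng-Prusoff. At least two independent experiments, each run in triplicate.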

D(1B) dopamine receptor [1] = target: T1, D(1B) dopamine receptor (Homo sapiens, UniProt P21918); assay: Displacement of [3H]SCH 23390 from human D5 dopamine receptor expressed in HEK293 cells; assay type: cell-based
Outline: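 Radioligand binding with [3H]SCH 23390 on human D5 stably expressed in HEK293 cells, in 96-well format. Incubation 90 min at 27 °C, stopped by rapid filtration. Ki was calculated from IC50 by Cheng-Prusoff. At least two independent experiments, each in triplicate.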

D(1A) dopamine receptor [2] = target: T2, D(1A) dopamine receptor (Homo sapiens, UniProt P21728); assay: Activity at human D1 dopamine receptor expressed in HEK293 cells by calcium fluorescence assay; assay type: functional, cell-based
Outline: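 Human D1 stably expressed in HEK293 cells. Intracellular Ca2+ was read by fluorescence. Compounds were first checked for any Ca2+ rise on their own, then tested for concentration-dependent suppression of the signal induced by the agonist SKF 38393. Ki was taken from the sigmoidal inhibition curve. Means of three experiments of six values each (±SEM), or of two experiments.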

D(1B) dopamine receptor [3] = target: T1, D(1B) dopamine receptor; assay: Activity at human D5 dopamine receptor expressed in HEK293 cells by calcium fluorescence assay; assay type: functional, cell-based
D(2) dopamine receptor [4] = target: T3, D(2) dopamine receptor (Homo sapiens, UniProt P14416); assay: Displacement of [3H]spiperone from human D2L dopamine receptor expressed in CHO cells; assay type: cell-based; outline: as §1
D(2) dopamine receptor [5] = target: T3, D(2) dopamine receptor; assay: Activity at human D2L dopamine receptor expressed in HEK293 cells by calcium fluorescence assay; assay type: functional, cell-based
[6] = target: T4, D(4) dopamine receptor (Homo sapiens) (UniProt P21917); assay: (§2) Displacement of [3H]spiperone from human D4 dopamine receptor expressed in CHO cells; assay type: cell-based
T4 sequence (whole entry): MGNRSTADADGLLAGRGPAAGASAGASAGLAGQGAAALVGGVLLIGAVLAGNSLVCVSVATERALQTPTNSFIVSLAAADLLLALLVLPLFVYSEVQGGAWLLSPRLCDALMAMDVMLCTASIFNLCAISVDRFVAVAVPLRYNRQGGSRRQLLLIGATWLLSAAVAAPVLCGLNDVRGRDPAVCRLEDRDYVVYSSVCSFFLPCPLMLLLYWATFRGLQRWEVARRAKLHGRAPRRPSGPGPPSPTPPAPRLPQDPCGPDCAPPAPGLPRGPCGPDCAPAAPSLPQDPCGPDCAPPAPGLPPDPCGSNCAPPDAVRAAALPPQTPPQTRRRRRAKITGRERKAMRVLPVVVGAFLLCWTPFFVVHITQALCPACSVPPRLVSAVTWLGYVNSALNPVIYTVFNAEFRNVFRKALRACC
Outline: (§3)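 Human cloned receptors stably expressed: D1 in HEK293 cells with [3H]SCH 23390, and D4.4 in CHO cells with [3H]spiperone. Radioligand displacement was run in 96-well format, incubated 90 min at 27 °C and stopped by rapid filtration. At least two independent experiments, each in triplicate. Ki was calculated from IC50 by Cheng–Prusoff. "No activity" means under 70% displacement at 10^-5 M.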

D(1A) dopamine receptor [7] = target: T2, D(1A) dopamine receptor; assay: Displacement of [3H]SCH 23390 from human D1 dopamine receptor expressed in HEK293 cells; assay type: cell-based; outline: as §3
D(4) dopamine receptor = target: T5, D(4) dopamine receptor (Homo sapiens, UniProt P21917); assay: as §2; assay type: cell-based; outline: as §3
T5 sequence (P21917 whole entry): T4 sequence (whole entry)

T3 sequence (P14416 whole entry): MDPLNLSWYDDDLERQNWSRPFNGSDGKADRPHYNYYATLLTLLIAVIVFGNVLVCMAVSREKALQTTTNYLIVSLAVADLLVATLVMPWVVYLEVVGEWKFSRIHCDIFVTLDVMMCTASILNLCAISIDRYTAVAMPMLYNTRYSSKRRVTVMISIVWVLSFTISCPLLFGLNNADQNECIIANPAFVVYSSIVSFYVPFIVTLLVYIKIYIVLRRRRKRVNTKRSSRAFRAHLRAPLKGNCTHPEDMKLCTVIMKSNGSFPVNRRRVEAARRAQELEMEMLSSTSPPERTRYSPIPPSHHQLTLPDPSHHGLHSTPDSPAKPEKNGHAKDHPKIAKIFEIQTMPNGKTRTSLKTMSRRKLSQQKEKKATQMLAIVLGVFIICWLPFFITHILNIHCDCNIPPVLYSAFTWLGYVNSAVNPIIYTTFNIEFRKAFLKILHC
Sequence of D(3) dopamine receptor (P35462 whole entry): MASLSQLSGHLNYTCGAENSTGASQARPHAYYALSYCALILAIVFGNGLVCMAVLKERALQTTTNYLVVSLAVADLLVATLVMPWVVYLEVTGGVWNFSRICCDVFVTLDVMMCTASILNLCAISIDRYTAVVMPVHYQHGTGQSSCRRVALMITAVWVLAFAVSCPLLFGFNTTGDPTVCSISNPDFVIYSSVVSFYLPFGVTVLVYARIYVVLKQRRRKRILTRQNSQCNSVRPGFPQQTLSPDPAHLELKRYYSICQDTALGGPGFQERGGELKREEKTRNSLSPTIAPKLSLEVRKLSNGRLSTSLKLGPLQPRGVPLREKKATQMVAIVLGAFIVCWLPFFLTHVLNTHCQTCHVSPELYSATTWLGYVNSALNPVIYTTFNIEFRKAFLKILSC
T1 sequence (P21918 whole entry): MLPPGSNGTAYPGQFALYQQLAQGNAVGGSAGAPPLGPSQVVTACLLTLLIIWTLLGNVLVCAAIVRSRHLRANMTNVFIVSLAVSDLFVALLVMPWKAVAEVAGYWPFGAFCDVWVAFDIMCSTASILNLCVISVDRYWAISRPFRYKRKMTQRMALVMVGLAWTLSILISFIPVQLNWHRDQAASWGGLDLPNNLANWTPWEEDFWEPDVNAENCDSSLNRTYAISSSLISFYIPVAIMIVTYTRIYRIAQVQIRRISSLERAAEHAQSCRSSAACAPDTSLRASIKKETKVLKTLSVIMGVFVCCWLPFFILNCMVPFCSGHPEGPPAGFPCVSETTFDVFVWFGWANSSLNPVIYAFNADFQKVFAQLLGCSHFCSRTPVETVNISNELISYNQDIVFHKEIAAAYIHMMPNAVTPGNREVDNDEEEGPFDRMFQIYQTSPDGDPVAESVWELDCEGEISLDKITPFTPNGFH
T2 sequence (P21728 whole entry): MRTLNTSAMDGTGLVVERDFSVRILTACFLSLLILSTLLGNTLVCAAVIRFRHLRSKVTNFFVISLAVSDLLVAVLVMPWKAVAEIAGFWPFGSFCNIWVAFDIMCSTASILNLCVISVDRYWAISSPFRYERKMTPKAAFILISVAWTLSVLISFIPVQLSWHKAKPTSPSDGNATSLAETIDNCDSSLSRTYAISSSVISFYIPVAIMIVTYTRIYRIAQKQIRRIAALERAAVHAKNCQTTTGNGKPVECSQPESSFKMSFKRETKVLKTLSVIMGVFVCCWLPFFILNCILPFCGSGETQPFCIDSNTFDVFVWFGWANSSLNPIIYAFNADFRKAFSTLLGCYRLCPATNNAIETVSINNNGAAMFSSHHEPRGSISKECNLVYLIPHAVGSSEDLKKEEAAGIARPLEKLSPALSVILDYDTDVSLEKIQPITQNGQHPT

| Structure (SMILES) | Activity (D(3) dopamine receptor) | Activity (D(1B) dopamine receptor [1]) | Activity (D(1A) dopamine receptor [2]) | Activity (D(1B) dopamine receptor [3]) | Activity (D(2) dopamine receptor [4]) | Activity (D(2) dopamine receptor [5]) | Activity [6] | Activity (D(1A) dopamine receptor [7]) | pKi (D(3) dopamine receptor) | pKi (D(4) dopamine receptor) | pKi (D(1B) dopamine receptor [1]) | pKi (D(1A) dopamine receptor [2]) | pKi (D(1B) dopamine receptor [3]) | pKi (D(2) dopamine receptor [4]) | pKi (D(2) dopamine receptor [5]) | pKi (D(1A) dopamine receptor [7]) |
| --- | --- | --- | --- | --- | --- | --- | --- | --- | --- | --- | --- | --- | --- | --- | --- | --- |
| c1ccc2c(c1)CCCN1CCc3c([nH]c4ccccc34)C21 (centres undefined) | inactive | inactive | inactive | inactive | inactive | inactive | inactive | inactive | – | – | – | – | – | – | – | – |
| CN1CCCc2ccccc2Cc2[nH]c3ccccc3c2CC1 | – | – | – | – | – | – | – | – | 6.56 | 7.01 | 9.21 | 8.55 | 8.55 | 7.84 | 8.82 | 8.66 |
| CN1CCCc2c([nH]c3ccccc23)Cc2ccccc2CC1 | – | – | – | – | – | – | – | – | 6.28 | 6.74 | 7.04 | 6.52 | 7.15 | 6.84 | 7.42 | 6.79 |

Continued, in another order:

| Activity (D(3) dopamine receptor) | Activity (D(1B) dopamine receptor [1]) | Activity (D(1A) dopamine receptor [2]) | Activity (D(1B) dopamine receptor [3]) | Activity (D(2) dopamine receptor [4]) | Activity (D(2) dopamine receptor [5]) | Activity [6] | Activity (D(1A) dopamine receptor [7]) | pKi (D(3) dopamine receptor) | pKi (D(4) dopamine receptor) | Structure (SMILES) | pKi (D(1B) dopamine receptor [1]) | pKi (D(1A) dopamine receptor [2]) | pKi (D(1B) dopamine receptor [3]) | pKi (D(2) dopamine receptor [4]) | pKi (D(2) dopamine receptor [5]) | pKi (D(1A) dopamine receptor [7]) |
| --- | --- | --- | --- | --- | --- | --- | --- | --- | --- | --- | --- | --- | --- | --- | --- | --- |
| inactive | inactive | inactive | inactive | inactive | inactive | inactive | inactive | – | – | c1ccc2c(c1)CCN1CCCc3c([nH]c4ccccc34)C21 (centres undefined) | – | – | – | – | – | – |
| – | – | – | – | – | – | – | – | 7.59 | 6.97 | CN1CCc2ccccc2Cc2[nH]c3ccccc3c2CC1 | – | – | – | – | – | – |
